According to ChEMBL document CHEMBL1146749, “The effect of C2-fluoro group on the biological activity of DC-81 and its dimers” (2004):

Columns and labels:
[1] = tested on: Nucleic Acid; test: DNA binding ability by thermal denaturation studies using calf thymus DNA after incubation at 37 degree C for 36 hour; assay type: nucleic-acid assay; conditions: Bos taurus
Method in brief: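 Calf thymus DNA 100 µM with PBD 20 µM (1:5 [PBD]:[DNA]) in 10 mM sodium phosphate + 1 mM EDTA, pH 7.00, incubated at 37 °C for 0, 18 or 36 h. Thermal melting measured; ΔTm taken relative to CT-DNA alone, whose Tm is the mean of 10 separate determinations.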

[2] = tested on: Nucleic Acid; test: DNA binding ability by thermal denaturation studies using calf thymus DNA after incubation at 37 degree C for 0 hour; assay type: nucleic-acid assay; conditions: Bos taurus
[3] = tested on: Nucleic Acid; test: DNA binding ability by thermal denaturation studies using calf thymus DNA after incubation at 37 degree C for 18 hour; assay type: nucleic-acid assay; conditions: Bos taurus
[4] = tested on: NCI-H460; test: In vitro anticancer activity was evaluated for the percentage growth of human lung NCI-H460 cell line; assay type: functional
Method in brief: (§1)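 Each cell line received a single dose of 10^-4 M, and the read-out was percentage growth.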

[5] = tested on: SF-268; test: In vitro anticancer activity was evaluated for the percentage growth of human (CNS) SF-268 cell line; assay type: functional; method in brief: as §1
[6] = tested on: SR; test: In vitro cytotoxicity against human leukemia SR cancer cell line; assay type: functional
[7] = tested on: CCRF-CEM; test: In vitro cytotoxicity against human leukemia CCRF-CEM cancer cell line; assay type: functional
[8] = tested on: SW-620; test: In vitro cytotoxicity against human colon SW-620 cancer cell line; assay type: functional
[9] = tested on: UO-31; test: In vitro cytotoxicity against human renal UO-31 cancer cell line; assay type: functional
[10] = tested on: SF-295; test: In vitro cytotoxicity against human CNS SF-295 cancer cell line; assay type: functional
[11] = tested on: MCF7; test: In vitro anticancer activity was evaluated for the percentage growth of human breast MCF-7 cell line; assay type: functional; method in brief: as §1
[12] = tested on: Hs-578T; test: In vitro cytotoxicity against human breast Hs 578.T cancer cell line; assay type: functional
[13] = tested on: NCI-H522; test: In vitro cytotoxicity against human non-small cell lung NCI-H522 cancer cell line; assay type: functional
[14] = tested on: SF-268; test: In vitro cytotoxicity against human CNS SF-268 cancer cell line; assay type: functional

| ΔTm [1] [°C] | ΔTm [3] [°C] | Structure (SMILES) | ΔTm [2] [°C] | Growth [4] [%] | Growth [5] [%] | GI50 [6] [µM] | GI50 [7] [µM] | GI50 [8] [µM] | GI50 [9] [µM] | GI50 [10] [µM] | Growth [11] [%] | GI50 [12] [µM] | GI50 [13] [µM] | GI50 [14] [µM] |
| --- | --- | --- | --- | --- | --- | --- | --- | --- | --- | --- | --- | --- | --- | --- |
| 13.8 | 12.3 | COc1cc2c(cc1OCCCCOc1cc3c(cc1OC)C(=O)N1C[C@@H](F)C[C@H]1C=N3)N=C[C@@H]1C[C@H](F)CN1C2=O | 4.6 | – | – | – | – | – | – | – | – | – | – | – |
| 2.2 | 1 | COc1cc2c(cc1O)N=C[C@@H]1C[C@H](F)CN1C2=O | 0.3 | 0 | 0 | 0.2 | 0.3 | 1.19 | 0.17 | 0.32 | 0 | 0.01 | 0.41 | 0.35 |
| 2.5 | 2 | COc1cc2c(cc1OCc1ccccc1)N=C[C@@H]1C[C@H](F)CN1C2=O | 1.1 | 1 | 19 | < 0.01 | < 0.01 | < 0.01 | < 0.01 | 0.03 | 0 | < 0.01 | < 0.01 | 0.01 |
| 2.25 | 1.5 | COc1cc2c(cc1O)N=C[C@@H]1C[C@@H](F)CN1C2=O | 0.6 | – | – | – | – | – | – | – | – | – | – | – |
| – | – | COc1cc2c(cc1OCCCOc1cc3c(cc1OC)C(=O)N1CCC[C@H]1C=N3)N=C[C@@H]1CCCN1C2=O | 10.2 | – | – | – | – | – | – | – | – | – | – | – |

| Structure (SMILES) | ΔTm [1] [°C] | ΔTm [3] [°C] | ΔTm [2] [°C] | Growth [4] [%] | Growth [5] [%] | GI50 [6] [µM] | GI50 [7] [µM] | GI50 [8] [µM] | GI50 [9] [µM] | GI50 [10] [µM] | Growth [11] [%] | GI50 [12] [µM] | GI50 [13] [µM] | GI50 [14] [µM] |
| --- | --- | --- | --- | --- | --- | --- | --- | --- | --- | --- | --- | --- | --- | --- |
| COc1cc2c(cc1OCCCCCOc1cc3c(cc1OC)C(=O)N1C[C@@H](F)C[C@H]1C=N3)N=C[C@@H]1C[C@H](F)CN1C2=O | 17.4 | 16 | 14.2 | 0 | 0 | < 0.01 | < 0.01 | 0.02 | < 0.01 | < 0.01 | 0 | < 0.01 | < 0.01 | < 0.01 |
| COc1cc2c(cc1OCCCOc1cc3c(cc1OC)C(=O)N1C[C@@H](F)C[C@H]1C=N3)N=C[C@@H]1C[C@H](F)CN1C2=O | 6.16 | 4.9 | 3.1 | 0 | 0 | 1.54 | – | 4.2 | 2.4 | 1.96 | 0 | – | 1.88 | 2.2 |
| COc1cc2c(cc1O)N=C[C@@H]1CCCN1C2=O | – | 0.7 | 0.3 | – | – | – | – | – | – | – | – | – | – | – |
